Results taken from ChEMBL document CHEMBL1143924, “Discovery of 2-amino-6-carboxamidobenzothiazoles as potent Lck inhibitors” (Bioorg Med Chem Lett, 2008).

What was measured:
Assay type in all cases: functional, cell-based
BaF3 [1] = assay: Antiproliferative activity against Lck transformed mouse BaF3 cells after 48 hrs by luciferase assay; conditions: BaF3, 48 h
Summary of the method: (§1)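 BaF3 cells transformed with the named kinase, 25,000 cells per well, exposed to serial inhibitor dilutions or DMSO for 48 h. Luciferase expression, read by Bright-Glo luminescence, served as the measure of proliferation/survival.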

Jurkat [2] = assay: Inhibition of ant-CD3+CD28 antibodies induced IL2 promoter activity in human Jurkat cells after 5 hrs
Summary of the method: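 Wells coated with anti-mouse IgG in sodium bicarbonate buffer, then loaded with OKT3 (mouse anti-human CD3) and mouse anti-human CD28 antibodies, then washed. Jurkat cells carrying IL-2 promoter-driven luciferase, 100,000 per well, incubated 5 h on the bound antibodies. Luciferase read-out by Bright-Glo.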

Jurkat [3] = assay: Inhibition of phorbol myristate acetate and ionomycin induced IL2 promoter activity in human Jurkat cells after 5 hrs
Summary of the method: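 Jurkat IL-2 promoter-luciferase cells, 50,000 per well, stimulated with PMA plus ionomycin, added as an equal volume of solution containing PMA at 40 ng/mL (concentration before mixing). IL-2 promoter activity read as luciferase signal by Bright-Glo.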

BaF3 [4] = assay: Antiproliferative activity against JAK3 transformed mouse BaF3 cells; summary of the method: as §1
BaF3 [5] = assay: Antiproliferative activity against Lyn transformed mouse BaF3 cells; summary of the method: as §1
BaF3 [6] = assay: Antiproliferative activity against FLT3 transformed mouse BaF3 cells; summary of the method: as §1
BaF3 [7] = assay: Antiproliferative activity against FGFR3 transformed mouse BaF3 cells; summary of the method: as §1
BaF3 [8] = assay: Antiproliferative activity against KDR transformed mouse BaF3 cells; summary of the method: as §1
BaF3 [9] = assay: Antiproliferative activity against Alk transformed mouse BaF3 cells; summary of the method: as §1
BaF3 [10] = assay: Antiproliferative activity against InsR transformed mouse BaF3 cells; summary of the method: as §1
BaF3 [11] = assay: Antiproliferative activity against Src transformed mouse BaF3 cells; summary of the method: as §1
BaF3 [12] = assay: Antiproliferative activity against Sky transformed mouse BaF3 cells; summary of the method: as §1

Compound | IC50 (BaF3 [1]) | other results
Cc1ccc(NC(=O)c2cccc(C(F)(F)F)c2)cc1NC(=O)c1ccc2nc(N(C)C(=O)OC(C)(C)C)sc2c1 | 955 nM | 
Cc1ccc(NC(=O)c2cccc(C(F)(F)F)c2)cc1NC(=O)c1ccc2nc(NC(=O)OC(C)(C)C)sc2c1 | 36 nM | 
COC(=O)Nc1nc2ccc(C(=O)Nc3cc(NC(=O)c4cccc(C(F)(F)F)c4)ccc3C)cc2s1 | 30 nM | IC50 (Jurkat [2]): 36 nM; IC50 (Jurkat [3]): 851 nM
Cc1ccc(NC(=O)c2cccc(C(F)(F)F)c2)cc1NC(=O)c1ccc2nc(NCCN3CCN(C)CC3)sc2c1 | 58 nM | 
COc1ccc(OC(=O)Nc2nc3ccc(C(=O)Nc4cc(NC(=O)c5cccc(C(F)(F)F)c5)ccc4C)cc3s2)cc1 | 131 nM | 
CCNC(=O)Nc1nc2ccc(C(=O)Nc3cc(NC(=O)c4cccc(C(F)(F)F)c4)ccc3C)cc2s1 | 16 nM | IC50 (Jurkat [2]): 44 nM; IC50 (Jurkat [3]): 373 nM
Cc1ccc(NC(=O)c2cccc(C(F)(F)F)c2)cc1NC(=O)c1ccc2nc(NCCCN3CCOCC3)sc2c1 | 78 nM | 
CCNC(=O)Nc1nc2ccc(C(=O)Nc3cc(NC(=O)c4ccc(Cl)c(C(F)(F)F)c4)ccc3C)cc2s1 | 50 nM | 
Cc1ccc(NC(=O)c2cccc(C(F)(F)F)c2)cc1NC(=O)c1ccc2nc(NCCCN(C)C)sc2c1 | 81 nM | 
Cc1cc(Nc2nc3ccc(C(=O)Nc4cc(NC(=O)c5cccc(C(F)(F)F)c5)ccc4C)cc3s2)no1 | 8 nM | 
CCNC(=O)Nc1nc2ccc(C(=O)Nc3cc(NC(=O)c4cccc(Cl)c4)ccc3C)cc2s1 | 104 nM | 
CCNC(=O)Nc1nc2ccc(C(=O)Nc3cc(NC(=O)c4ccnc(C(C)(C)C)c4)ccc3C)cc2s1 | 9 nM | 
CCNC(=O)Nc1nc2ccc(C(=O)Nc3cc(NC(=O)c4cc(-n5cnc(C)c5)cc(C(F)(F)F)c4)ccc3C)cc2s1 | 15 nM | 
Cc1cc(Nc2nc3ccc(C(=O)Nc4cc(NC(=O)c5cccc(C(F)(F)F)c5)ccc4C)cc3s2)nc(C)n1 | 0.6 nM | 
CNC(=O)Nc1nc2ccc(C(=O)Nc3cc(NC(=O)c4cccc(C(F)(F)F)c4)ccc3C)cc2s1 | 21 nM | IC50 (BaF3 [4]): 5010 nM; IC50 (BaF3 [5]): 94 nM; IC50 (BaF3 [6]): 3140 nM; IC50 (BaF3 [7]): 1980 nM; IC50 (BaF3 [8]): 1610 nM; IC50 (BaF3 [9]): 1630 nM; IC50 (BaF3 [10]): 1280 nM; IC50 (BaF3 [11]): 301 nM; IC50 (BaF3 [12]): 1100 nM
Cc1ccc(NC(=O)c2cccc(C(F)(F)F)c2)cc1NC(=O)c1ccc2nc(NC(=O)OC(C)C)sc2c1 | 30 nM | IC50 (BaF3 [4]): > 10000 nM; IC50 (BaF3 [5]): 268 nM; IC50 (BaF3 [6]): > 10000 nM; IC50 (BaF3 [7]): 12600 nM; IC50 (BaF3 [8]): 3280 nM; IC50 (BaF3 [9]): 6110 nM; IC50 (BaF3 [10]): 13500 nM; IC50 (BaF3 [11]): 517 nM; IC50 (BaF3 [12]): 2440 nM
CCNC(=O)Nc1nc2ccc(C(=O)Nc3cc(NC(=O)c4cc(F)cc(C(F)(F)F)c4)ccc3C)cc2s1 | 7 nM | 
CCNC(=O)N(C)c1nc2ccc(C(=O)Nc3cc(NC(=O)c4cccc(C(F)(F)F)c4)ccc3C)cc2s1 | > 10000 nM | 
Cc1ccc(NC(=O)c2cccc(C(F)(F)F)c2)cc1NC(=O)c1ccc2nc(N)sc2c1 | 170 nM | 
CCNC(=O)Nc1nc2ccc(C(=O)Nc3cc(NC(=O)c4ccc(C(C)(C)C)s4)ccc3C)cc2s1 | 12 nM | 
Cc1cc(C)nc(Nc2nc3ccc(C(=O)Nc4cc(NC(=O)c5cccc(C(F)(F)F)c5)ccc4C)cc3s2)n1 | 53 nM | 

Further lines, with some results ahead:

IC50 (BaF3 [1]) | Compound | other results
118 nM | CCNC(=O)Nc1nc2ccc(C(=O)Nc3cc(C(=O)Nc4cccc(C(F)(F)F)c4)ccc3C)cc2s1 | 
139 nM | Cc1ccc(C(=O)Nc2cccc(C(F)(F)F)c2)cc1NC(=O)c1ccc2nc(NC(=O)NC3CCCC3)sc2c1 | 
16 nM | Cc1ccc(NC(=O)c2cccc(C(F)(F)F)c2)cc1NC(=O)c1ccc2nc(NC(=O)NC3CCCC3)sc2c1 | IC50 (Jurkat [2]): 62 nM; IC50 (Jurkat [3]): 812 nM
125 nM | Cc1ccc(NC(=O)c2cccc(C(F)(F)F)c2)cc1NC(=O)c1ccc2nc(NC(=O)Nc3cccnc3)sc2c1 | 
158 nM | CCNC(=O)Nc1nc2ccc(C(=O)Nc3cc(NC(=O)c4cccc(OC)c4)ccc3C)cc2s1 | 
19 nM | CCNC(=O)Nc1nc2ccc(C(=O)Nc3cc(NC(=O)c4cc(N5CCN(C)CC5)cc(C(F)(F)F)c4)ccc3C)cc2s1 | 
2100 nM | Cc1cc(Br)c(NC(=O)c2cccc(C(F)(F)F)c2)cc1NC(=O)c1ccc2nc(NCCN3CCOCC3)sc2c1 | 
8 nM | COCCOC(=O)Nc1nc2ccc(C(=O)Nc3cc(NC(=O)c4cccc(C(F)(F)F)c4)ccc3C)cc2s1 | IC50 (Jurkat [2]): 12 nM; IC50 (Jurkat [3]): 438 nM
112 nM | CCNC(=O)Nc1nc2ccc(C(=O)Nc3cc(NC(=O)c4cccc(C)c4)ccc3C)cc2s1 | 
16 nM | Cc1ccnc(Nc2nc3ccc(C(=O)Nc4cc(NC(=O)c5cccc(C(F)(F)F)c5)ccc4C)cc3s2)c1 | 
4 nM | Cc1ccc(NC(=O)c2cccc(C(F)(F)F)c2)cc1NC(=O)c1ccc2nc(Nc3cnccn3)sc2c1 | 
112 nM | Cc1ccc(NC(=O)c2cccc(C(F)(F)F)c2)cc1NC(=O)c1ccc2nc(NC(=O)Oc3ccccc3)sc2c1 | 
94 nM | Cc1ccc(NC(=O)c2cccc(C(F)(F)F)c2)cc1NC(=O)c1ccc2nc(NC(=O)Nc3ccccc3)sc2c1 | 
